Experimental data gathered from unrelated publications.
Lines come from different studies, so protocols differ.
DRD3: D(3) dopamine receptor (DRD3, Homo sapiens, UniProt P35462)
PDE10A: cAMP and cAMP-inhibited cGMP 3',5'-cyclic phosphodiesterase 10A (PDE10A, Homo sapiens, UniProt Q9Y233)
SLC6A3: Sodium-dependent dopamine transporter (SLC6A3, Homo sapiens, UniProt Q01959)

With `Cc1ccc(NS(=O)(=O)c2c(C)[nH]c(C)c2C(=O)N2CCC(F)(F)C2)cc1Cl` the Emax was 95% (DRD3; β-arrestin recruitment, agonist; 90 min).
The remaining binding of `COc1ccc2oc(-c3ccc4nc(N)oc4c3)c/c(=N\c3ccccc3NC(=O)CCN)c2c1` is reported as 98% (AP2-associated protein kinase 1 (AAK1, Homo sapiens, UniProt Q2M2I8); binding; 1 µM).
`COc1cc2ncnc(Cc3cccc(Cl)c3)c2cc1OC` has an inhibition of 68% (PDE10A; enzyme activity, inhibitor, FP; 0.1 µM).
`Cc1[nH]c(C)c(S(=O)(=O)Nc2ccc(C(F)(F)F)c(Cl)c2)c1C(=O)N1CCC(F)(F)C1` gave an Emax of 103% (DRD3; β-arrestin recruitment, agonist; 90 min).
With `COc1ccc2c(Cc3ccc(OC)c(OC)c3)nccc2c1` the inhibition was 25% (PDE10A; enzyme activity, inhibitor, FP; 0.1 µM).
For `CCOC(=O)[C@@]12C[C@@H]1[C@@H](n1cnc3c(Nc4ccccc4)nc(I)nc31)[C@H](O)[C@@H]2O`, the inhibition was 32% (SLC6A3; ligand displacement, radioligand; 10 µM).
With `Cc1[nH]c(C)c(S(=O)(=O)Nc2ccc(C(F)(F)F)c(Cl)c2)c1C(=O)NCC(F)(F)F` the Emax was 98% (DRD3; β-arrestin recruitment, agonist; 90 min).
With `COc1cc2ncnc(C(=O)c3cccc4ccccc34)c2cc1OC` the inhibition was 52% (PDE10A; enzyme activity, inhibitor, FP; 0.1 µM).
`OC[C@@]12C[C@@H]1[C@@H](n1cnc3c(N[C@@H](C4CCC4)C4CC4)nc(C#Cc4ccc(Cl)s4)nc31)[C@H](O)[C@@H]2O` gave an inhibition of 80% (SLC6A3; ligand displacement, radioligand; 10 µM).
With `Cc1[nH]c(C)c(S(=O)(=O)Nc2cc(Cl)cc(C(F)(F)F)c2)c1C(=O)N1CCC(F)(F)C1` the Emax was 101% (DRD3; β-arrestin recruitment, agonist; 90 min).
`COc1cc2ncnc(Cc3cccc(-c4ccncc4)c3)c2cc1OC` has an inhibition of 57% (PDE10A; enzyme activity, inhibitor, FP; 0.1 µM).
For `CCCCC(=O)Nc1ccc(-c2ccc3ncn(CCC)c(=O)c3c2)cn1`, the remaining binding was 100% (Discoidin domain-containing receptor 2 (DDR2, Homo sapiens, UniProt Q16832); binding, competition with immobilised ligand; 0.5 µM).
With `N#CC[C@@]12C[C@@H]1[C@@H](n1cnc3c(Nc4ccccc4)nc(I)nc31)[C@H](O)[C@@H]2O` the inhibition was 54% (SLC6A3; ligand displacement, radioligand; 10 µM).
The inhibition of `Cc1cc(O)c(-c2ccc([C@@H](C)CN(C)C)cc2)c2c1[nH]c(=O)c1sccc12` is reported as 0.174% (Cyclin-dependent kinase 12 (CDK12, Homo sapiens, UniProt Q9NYV4); enzyme activity, inhibitor; 0.1 µM).
The inhibition of `CCOC(=O)C12CC1C(n1ccc3c(NC4CC4)nc(C#Cc4ccccc4)nc31)C(O)C2O` (stereo not shown) is reported as -260% (SLC6A3; ligand displacement, radioligand; 10 µM).
The inhibition of `c1ccc(-c2cccc(Cc3ccnc4cc(C5COC5)ccc34)c2)cc1` is reported as 3% (PDE10A; enzyme activity, inhibitor, FP; 0.1 µM).
The inhibition of `CCOC(=O)[C@@]12C[C@@H]1[C@@H](n1cnc3c(NCCCCCCc4ccccc4)nc(I)nc31)[C@H](O)[C@@H]2O` is reported as 73% (SLC6A3; ligand displacement, radioligand; 10 µM).
For `COc1ccc2nccc(Cc3cccc(-c4ccc(C(=O)O)cc4)c3)c2c1`, the inhibition was 11% (PDE10A; enzyme activity, inhibitor, FP; 0.1 µM).
For `Cc1[nH]c(C)c(S(=O)(=O)Nc2ccc(C(=O)C(F)(F)F)c(Cl)c2)c1C(=O)N1CCC(F)(F)C1`, the Emax was 96% (DRD3; β-arrestin recruitment, agonist; 90 min).
The inhibition of `OC[C@@]12C[C@@H]1[C@@H](n1cnc3c(NC(C4CCC4)C4CCC4)nc(C#Cc4ccc(Cl)s4)nc31)[C@H](O)[C@@H]2O` is reported as 78% (SLC6A3; ligand displacement, radioligand; 10 µM).
With `COc1cc2ccnc(Cc3ccc4cnn(C)c4c3)c2cc1OC` the inhibition was 69% (PDE10A; enzyme activity, inhibitor, FP; 0.1 µM).
`Cc1[nH]c(C)c(S(=O)(=O)Nc2ccc([N+](=O)[O-])c(Cl)c2)c1C(=O)N1CCC(F)(F)C1` has an Emax of 101% (DRD3; β-arrestin recruitment, agonist; 90 min).
The inhibition of `COc1ccc(C(=O)c2ncnc3cc(OC)c(OC)cc23)cc1` is reported as 39% (PDE10A; enzyme activity, inhibitor, FP; 0.1 µM).
For `Cc1[nH]c(C)c(S(=O)(=O)Nc2ccc(Cl)c(C(F)(F)F)c2)c1C(=O)N1CCCC1`, the Emax was 88% (DRD3; β-arrestin recruitment, agonist; 90 min).
With `CSc1nc(NCCC2CC2)c2ncn([C@H]3[C@H](O)[C@H](O)[C@@H]4C[C@@H]43)c2n1` the inhibition was 16% (SLC6A3; ligand displacement, radioligand; 10 µM).
`Cc1ccc(NS(=O)(=O)c2c(C)[nH]c(C)c2C(=O)N2CCC2)cc1Cl` gave an Emax of 96% (DRD3; β-arrestin recruitment, agonist; 90 min).
`CCOC(=O)C12CC1C(n1ccc3c(NCCCc4ccccc4)nc(C#Cc4ccc(Cl)s4)nc31)C(O)C2O` (stereo not shown) gave an inhibition of 61% (SLC6A3; ligand displacement, radioligand; 10 µM).
`C1=C/COCc2cc(ccc2OCCN2CCCC2)Nc2nccc(n2)-c2cccc(c2)COC/1` has a remaining binding of 100% (Calcium/calmodulin-dependent protein kinase type IV (CAMK4, Homo sapiens, UniProt Q16566); binding; 0.1 µM).
